# From PubChem
# DNMT1 inh – inhibitors of human DNMT1 | P26358 | DNMT1 molecular beacon, Hinp1I cleavage, fluorescence | inhibition (reported as % activation of signal), % at 10 µM | actives 0.83% (n = 360,000); in the data active means inhibition above about 50%
# Scp-1 inhibitor – inhibitors of human Scp-1 phosphatase; Q9GZU7; Recombinant Scp1, phosphopeptide, malachite green phosphate absorbance; inhibition, % at 20 µM; actives 0.88% (n = 340,000);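 active means inhibition above about 50% at 20 µM, limit read from the data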;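 further: plate controls were DMSO wells with enzyme for no effect and wells lacking enzyme for full effect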
#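 Material – SCP-1 phosphatase catalytic domain, residues 76-261 · Buffer or medium – Acidic Tris acetate buffer with magnesium and detergent · Also added – Phospho 17-mer peptide substrate · Compound – single 20 µM dose, 1% DMSO · Times – 45 min room-temperature reaction, 5 min colour, 30 min stabiliser · Technique – Phosphate-binding colour reagent, absorbance read at 630 nm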
# Rpn11 inh – Rpn11 (human) deubiquitinase inhibition. O00487. human 26S proteasome, Ub4-pepOG fluorescence polarization; 20S core pre-blocked with epoxomicin. inhibition, % at 20 µM. actives 0.59% (n = 360,000);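 active means inhibition at 20 µM, scaled to each plate's controls, above about 33%, limit read from the data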
# LMPTP inh – blocks human LMPTP phosphatase | P24666 | recombinant LMPTP-A, OMFP fluorogenic substrate, fluorescence intensity | inhibition, % at 20 µM | actives 0.22% (n = 360,000) | AID 651560;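 active means compounds that cut the enzyme signal by at least half of the control window in the single-dose screen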;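 further: plate controls were DMSO wells with enzyme plus substrate for no effect and substrate without enzyme for full effect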
#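 Buffer or medium: Bis-Tris pH 6.0, DTT, detergent; Assay system: LMPTP-A enzyme; Quantity: 0.625 nM enzyme; Detection: endpoint fluorescence intensity; Times: 50 min dark incubation at room temperature; Controls: substrate-only low control, DMSO enzyme-plus-substrate high control; Doses: single 20 µM dose; Read-out: percent inhibition versus substrate-only and uninhibited controls; Reagent: 400 µM OMFP.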
# STEP block – STEP (human) phosphatase inhibition; recombinant STEP, OMFP fluorogenic substrate, fluorescence; inhibition, % at 20 µM; actives 0.25% (n = 360,000); P54829;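 active means inhibition at 20 µM, scaled per plate between control wells, above about 37%, limit read from the data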;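 further: 0% = DMSO with enzyme and substrate and 100% = substrate only without enzyme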
# Target sequence (P54829 whole entry, looked up): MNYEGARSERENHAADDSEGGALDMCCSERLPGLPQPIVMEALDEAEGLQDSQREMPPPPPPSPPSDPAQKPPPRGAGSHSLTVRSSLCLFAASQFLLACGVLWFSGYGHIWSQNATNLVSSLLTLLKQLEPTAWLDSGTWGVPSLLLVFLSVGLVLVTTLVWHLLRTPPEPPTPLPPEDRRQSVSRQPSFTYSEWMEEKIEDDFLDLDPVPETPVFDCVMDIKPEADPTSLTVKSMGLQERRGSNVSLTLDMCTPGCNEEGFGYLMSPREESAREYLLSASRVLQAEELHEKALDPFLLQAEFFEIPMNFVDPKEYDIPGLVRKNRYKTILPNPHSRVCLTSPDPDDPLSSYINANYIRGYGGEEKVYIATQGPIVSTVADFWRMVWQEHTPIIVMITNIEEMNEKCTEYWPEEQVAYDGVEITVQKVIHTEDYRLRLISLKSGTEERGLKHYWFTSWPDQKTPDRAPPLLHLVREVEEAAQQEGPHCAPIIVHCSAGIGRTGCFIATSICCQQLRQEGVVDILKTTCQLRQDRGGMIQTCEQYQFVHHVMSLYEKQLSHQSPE
#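 System: isolated STEP enzyme; schedule: 20 min enzyme reaction at room temperature, protected from light; medium: Bis-Tris buffer pH 6.0, 2.5 mM DTT, 0.005% Tween 20; signal: fluorescence, 480/540 nm; dosing: single compound dose of 20 µM, 1% DMSO final; also added: OMFP substrate, 25 µM final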
# SUMO1-SIM PPI – SUMO1-SIM interaction modulation. actives 0.33% (n = 360,000). SUMO1 binding to a labelled peptide, TR-FRET, 1 h. inhibition, % at 20 µM. P63165; in the data active means inhibition above about 37%
# Target sequence (P63165 whole entry, looked up): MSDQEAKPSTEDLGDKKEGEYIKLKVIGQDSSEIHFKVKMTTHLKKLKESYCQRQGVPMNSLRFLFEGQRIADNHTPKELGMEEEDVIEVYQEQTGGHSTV
# Scp1 confirm – confirmation of human Scp-1 phosphatase inhibitors; shares compounds with Scp-1 inhibitor; recombinant SCP-1 catalytic domain, phosphate release, malachite green absorbance; inhibition, % at 20 µM; actives 61% (n = 2,500); AID 540281;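 further: plate controls were DMSO with enzyme for no effect and buffer wells lacking enzyme for full effect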
# Scp-1 MG ctr – counter-screen for Scp-1 inhibitors: colorimetric interference; Colorimetric interference counterscreen, malachite green absorbance 630 nm; shares compounds with Scp-1 inhibitor; apparent inhibition (interference), % at 20 µM; 2,500 tested, under 10 active; AID 540313;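 further: compounds added after enzyme reaction finished so only phosphate colour detection is probed; plate controls were DMSO wells with completed Scp-1 reaction for no effect and substrate wells lacking enzyme for full effect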
# Scp-1 Tm shift – validation of human Scp-1 inhibitors by thermal shift binding; shares compounds with Scp-1 inhibitor; Recombinant SCP1, Sypro Orange thermal shift Tm; thermal shift relative to vanadate control, % at 40 µM; actives 25% (n = 1,500); AID 540329;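 active means substances whose mean melting-temperature shift, as a percentage of the reference inhibitor's shift, reaches about 5.3%, limit read from the data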;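 further: 0% = Tm of DMSO wells and 100% = Tm with sodium orthovanadate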
# An asterisk follows results filed as active; · = not tested or not shown. In the library only some 2.3% were active in any assay of this set; here they are far more common.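 How the source made its calls, unless noted: active means inhibition of at least 30% at 20 µM; inactive means the rest.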
SMILES,DNMT1 inh,Scp-1 inhibitor,Rpn11 inh,LMPTP inh,STEP block,SUMO1-SIM PPI,Scp1 confirm,Scp-1 MG ctr,others
COc1ccccc1C(=O)NNC1CC(=O)N(c2ccc3c(c2)OCCO3)C1=O (configuration not stated),0.2,-4.4,0.1,-0.8,-2.6,-0.6,-21.5,-15.9,
COc1cccc(CNC(=O)[C@@H]2CCCN2C(=O)[C@@H]2CCCN2)c1,·,·,·,0.6,·,2.0,·,·,
CCOC(=O)c1cc(-c2ccc(OC)cc2)nn1-c1ccccc1C(=O)O,28.4,61.4*,7.4,10.8,25.1,69.3*,42.1*,-7.9,Scp-1 Tm shift=-5.9
O=C1CCC(CCC(=O)N2CCCC(C(=O)c3cccc(C(F)(F)F)c3)C2)=NN1 (configuration not stated),-13.9,-8.0,-2.7,0.2,0.6,2.7,-9.3,-3.5,
Cc1nc(CC(=O)N/N=C/c2ccc(OCC(=O)O)cc2)cs1,4.7,23.9,-6.8,1.0,-0.8,-1.2,·,·,
CCOc1ccc(OCCC(=O)N(CC)CC(=O)Nc2ccccc2OC)cc1,3.0,-4.9,5.4,0.5,0.8,-1.8,·,·,
CC(=O)OC1C2CCC1C([N+]1(C)CCCCC1)CC2 (configuration not stated),-1.1,93.5*,-3.8,-1.5,1.4,-3.2,94.9*,-6.0,Scp-1 Tm shift=-24.8
O=C1NC(c2ccccc2)=C(c2ccc3ccccc3n2)C(c2ccccc2)N1 (configuration not stated),3.0,58.9*,1.9,1.2,-2.2,-3.6,-10.8,-11.8,
Cc1ccc(-c2cc(C(=O)N/N=C/c3ccc(Cl)cc3)n[nH]2)o1,1.8,64.8*,35.9,2.1,4.7,-6.5,87.7*,-7.3,Scp-1 Tm shift=-11.5
COc1ccc(/C=C2\SC(=S)N(CCC(=O)Nc3ccc(O)cc3)C2=O)cc1,-15.3,-2.2,-2.0,12.7,0.3,-0.9,·,·,
COCCN(C(=O)COC(=O)/C=C/c1ccc(SC)cc1)c1c(N)n(Cc2ccccc2)c(=O)[nH]c1=O,17.4,-1.7,2.9,-1.3,0.9,-6.7,·,·,
CCc1ccc(NC(=O)CC2C(=O)NCCN2C(=O)c2ccc(F)cc2)cc1 (configuration not stated),1.7,9.5,-7.8,0.3,-4.8,-2.4,-17.2,-17.2,
COCCN(C(=O)COC(=O)/C=C/c1ccc(C(F)(F)F)cc1)c1c(N)n(Cc2ccccc2)c(=O)[nH]c1=O,3.9,58.4*,-6.5,0.7,-1.2,-0.4,-21.8,-17.8,
CCOc1ccc(/C=C2/SC(=S)N(C(C(=O)O)c3ccccc3)C2=O)cc1OCC (configuration not stated),3.9,-2.5,34.3,2.7,2.6,-12.8,·,·,
N#C/C(=C\c1ccc[nH]1)C(=O)Nc1ccccc1[N+](=O)[O-],21.1,55.0*,-24.1,32.4,-0.9,25.5,64.2*,-6.5,Scp-1 Tm shift=5.3*
Cc1ccc(NC(=O)C(=O)c2ccc(C)cc2)cc1,0.2,-7.2,0.4,0.1,1.1,-1.1,·,·,
CCOc1ccc(NC(=O)CN2C(=O)NC3(CCCCCC3)C2=O)cc1,-0.8,-5.0,2.5,-0.5,-1.8,2.1,·,·,
CCCCNc1c(-c2ccc(OC)c(SC3CCCCC3)c2)nc2ccc(C)cn12,-17.1,23.2,7.5,10.5,6.0,-20.5,·,·,
Cc1ccc2c3c(cccc13)-c1ccccc1C2=O,28.2,-14.0,-52.0,4.1,1.2,-16.5,·,·,
Cc1cccc(-n2nc3c(c2NC(=O)c2ccco2)CS(=O)(=O)C3)c1C,1.2,-9.3,-3.9,1.1,-4.9,3.6,·,·,
O=C(Cc1nnc(NC(=O)c2ccccc2)s1)N/N=C/c1ccc(O)cc1,-7.7,61.5*,4.1,8.8,26.0,-13.5,48.6*,-7.9,Scp-1 Tm shift=5.2
CC(=O)Nc1ccc2c(c1)C(C)(C)C(C)N2C (configuration not stated),·,82.0*,·,·,·,·,-5.6,-11.5,
COC(=O)c1ccc(-c2c(-c3ccccc3)ncc3cc(F)ccc23)cc1,2.3,52.9*,2.8,2.3,-2.0,1.1,-5.6,-4.3,
CS(=O)(=O)c1ccc2sc(NC(=O)c3cc4ccccc4o3)nc2c1,3.4,69.2*,-3.2,2.0,-1.4,-5.3,28.7,-15.6,
COc1ccc(C(=O)N2CCCN(C)CC2)cc1S(=O)(=O)N(C)Cc1ccccc1,-2.2,-2.2,-5.1,-2.4,-1.1,-1.0,·,·,
SMILES,DNMT1 inh,Scp-1 inhibitor,Rpn11 inh,LMPTP inh,STEP block,SUMO1-SIM PPI,Scp1 confirm,Scp-1 MG ctr,others
O=C1/C(=C/c2ccc3c(c2)OCO3)Oc2cc(OCC(=O)N3CCC[C@H]3C(=O)O)ccc21,-2.4,4.1,16.4,-1.2,-0.4,-7.7,·,·,
Oc1c(Br)cc(/C=N/n2c(-c3ccccc3)n[nH]c2=S)c(O)c1Br,7.5,78.7*,20.5,1.2,1.7,14.7,88.3*,-5.2,Scp-1 Tm shift=3.8
CCOc1ccc(C=NNc2ccc(S(=O)(=O)Nc3ccccc3C(=O)O)cc2[N+](=O)[O-])cc1OC,-5.9,72.0*,-4.6,37.1,97.8*,25.0,86.5*,-7.9,Scp-1 Tm shift=17.2*
O=C(Nc1ccc2c(c1)OCCO2)C1CCCN1S(=O)(=O)c1cccc2cccnc12 (configuration not stated),-6.4,57.4*,-0.7,-0.4,-1.8,-1.1,-15.6,-15.0,
CN1C(=O)/C(=N\OC(=O)c2cccc3ccccc23)c2ccccc21,4.9,-14.2,-4.5,2.2,4.4,-12.7,·,·,
O=c1/c(=C/c2ccc(O)c([N+](=O)[O-])c2)sc2nc3ccccc3n12,-0.2,81.5*,4.1,92.0*,89.9*,4.9,81.6*,-16.2,Scp-1 Tm shift=9.9*
CCCCN1C[C@H](c2ccccc2)[C@@H](CC(=O)NC)C1=O,1.7,·,-2.3,-0.6,1.9,-3.0,·,·,
CCCN(CCC)S(=O)(=O)c1ccc(NC(=O)Cc2cccs2)cc1,13.4,61.1*,5.8,3.6,2.3,3.1,72.7*,-11.2,Scp-1 Tm shift=1.9
Cc1ccccc1N(CC(=O)NCc1ccccc1)C(=O)CCC(=O)Nc1nccs1,1.3,-2.0,9.4,-0.8,-2.2,0.9,·,·,
O=C(CN1C(=O)CCSc2ccc(S(=O)(=O)N3CCOCC3)cc21)Nc1ccccc1Cl,6.9,60.5*,0.4,3.7,6.4,2.2,46.1*,-7.6,Scp-1 Tm shift=-2.0
CCN1C(=O)/C(=C/C=C2/SCCN2C)SC1=S,35.6,-6.7,·,8.4,-4.4,-217.2,·,·,
